Counter-ions that a name gives are not always drawn. Numbered stars: 1 amine (or outer) side, 2 acyl side, 3 side chain; on linkers, the order of the positions; unused ones are H or OH. Bridge positions count the residues as written; N and C are the ends. Square brackets hold non-standard residues; d marks the D form. Peptide text beside a SMILES is read from it. I, II: the chains in the order shown. Actinocin(9to1) = Cc1c2oc3c(C)ccc(C(=O)[*:1])c3nc-2c(C(=O)[*:2])c(N)c1=O; NMeV = CN[C@H](C(=O)O)C(C)C; Sar = CNCC(=O)O
Key:
CMV AD169IE2-YFP [1] = assay: High-content screen, IE2-YFP nuclear fluorescence in infected MRC5 cells; format: cell-based, Human cytomegalovirus; settings: for activity at 5.6 µM: Human betaherpesvirus 5, MRC5, 16 h, read-out: YFP Intensity (%); for reduction of YFP intensity: primary screen, screening dose (5μM printed elsewhere in the source)
[2] = CC50 / cell viability by NucGreen staining, MRC5 cells; format: cell-based, Human; settings: human
CMV AD169 = assay: Immunoblot of viral early protein US11 in infected MRC5 cells; format: cell-based, Human cytomegalovirus; settings: MRC5, AD169-WT MOI 3, 20 hpi; for US11 protein level in infected cells: 50 or 500nM of respective compound
In short: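 MRC5 cells were pretreated 1 h at 37 °C with test compound or 0.1% DMSO, infected with wild-type AD169 (MOI 3), then washed once with DMEM before analysis.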

CMV AD169IE2-YFP [3] = assay: in vitro; format: cell-based, Human cytomegalovirus; settings: MRC5 cells; for selectivity ratio: human, Selective Ratio (CC50/EC50); for selectivity ratio / Selective Ratio (CC50/EC50): AD169IE2-YFP
CMV = assay: Addition of compound after infection; format: cell-based, Human cytomegalovirus; settings: added up to 4hpi, data not shown
[4] = Cell viability by NucGreen staining, ARPE-19 cells; format: cell-based; settings: human
In short: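 ARPE-19 cells, 10,000/well in 96-well plates, were exposed next day to test compound in DMEM, in sextuplicate. After 19 h, NucGreen dead-cell stain went into three of six wells per condition for 10 min at RT. Total cells were counted by fixing with 4% paraformaldehyde and adding NucGreen for 10 min. Signal was read on a fluorescent plate reader, and % viability was taken from NucGreen-positive counts of treated versus total cells.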

CMV AD169IE2-YFP [5] = assay: Multi-cycle infection study, YFP+ cells under long-term convallatoxin treatment; format: cell-based, Human cytomegalovirus
In short: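 MRC5 cells, 10,000/well in 96-well plates, received DMEM with test compound (0, 5, 10 or 50 nM) in sextuplicate. In one plate this was followed immediately by AD169 IE2-YFP infection (MOI 0.5) or medium alone. In the other, cells were infected (MOI 0.5) or mock-infected for 36 h before compound-containing medium was added. IE2-YFP-positive cells were read on a fluorescent plate reader up to 168 hpi.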

MRC5 cells [6] = assay: Cell viability under prolonged treatment, uninfected MRC5 fibroblasts, NucGreen; format: cell-based, Human; settings: 5nM, throughout the timecourse (up to 168 hours)
In short: (§1)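 Uninfected MRC5 fibroblasts, 10,000/well in 96-well plates, were kept in DMEM with test compound (0, 5, 10 or 50 nM) in sextuplicate for up to 168 h. NucGreen dead-cell staining was read on a fluorescent plate reader. Percent viability used the total cell number of DMSO-treated wells as 100%, plotted at 72, 120 and 168 hpi.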

[7] = as above; format: cell-based, Human; settings: human, uninfected MRC5 fibroblasts
In short: as §1

CMV TB40/EFLAG-YFP = assay: EC50 of convallatoxin, clinical strain reporter virus in ARPE-19 cells; format: cell-based, Human cytomegalovirus; settings: Human betaherpesvirus 5, ARPE-19
In short: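 ARPE-19 cells, 10,000/well in 96-well plates, got DMEM with test compound (0-10 nM) the next day, in sextuplicate. They were then infected with TB40/E FLAG-YFP (US28 replaced by FLAG-YFP; MOI 20). YFP+ cells were counted at 120 hpi on an Acumen eX3 cytometer, with positive meaning above 2 SD of background. % infection was set against DMSO-treated cells; EC50 came from a three-parameter log(inhibitor)-response fit of mean values.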

CMV AD169IE2-YFP [8] = format: cell-based, Human cytomegalovirus; settings: MRC5, MOI 0.5, compound present until 24 hpi
MRC5 cells [9] = assay: CC50 / cell viability by NucGreen staining, MRC5 cells; format: cell-based, Human; settings: MRC5 cells, 0-5μM, 19 hours, NucGreen

CC[C@]1(O)C[C@@H]2CN(CCc3c([nH]c4ccccc34)[C@@](C(=O)OC)(c3cc4c(cc3OC)N(C)[C@H]3[C@@](O)(C(=O)OC)[C@H](OC(C)=O)[C@]5(CC)C=CCN6CC[C@]43[C@@H]65)C2)C1 [Vinblastine sulfate]
activity at 5.6 µM (CMV AD169IE2-YFP [1]): 24.2 ± 0.48%

CC[C@H]1CN2CCc3cc(OC)c(OC)cc3[C@@H]2C[C@@H]1C[C@H]1NCCc2cc(OC)c(OC)cc21 [emetine]
reduction of YFP intensity (CMV AD169IE2-YFP [1]): 41%

COc1cc([C@@H]2c3cc4c(cc3[C@H](O)[C@H]3COC(=O)[C@H]23)OCO4)cc(OC)c1OC [Podofilox]
CC50 at 19 h ([2]; MRC5 cells): > 5000 nM
US11 protein level in infected cells (CMV AD169): lower levels of US11
selectivity ratio (CMV AD169IE2-YFP [3]): > 192
activity at 5.6 µM (CMV AD169IE2-YFP [1]): 14.5 ± 0.31%

C[C@@H]1O[C@@H](O[C@H]2C[C@@H](O)[C@]3(CO)[C@H]4[C@H](O)C[C@]5(C)[C@@H](C6=CC(=O)OC6)CC[C@]5(O)[C@@H]4CC[C@]3(O)C2)[C@H](O)[C@H](O)[C@H]1O [ouabain]
reduction of YFP intensity (CMV AD169IE2-YFP [1]): ≤ 70%

CC[C@]1(O)C[C@H]2CN(CCc3c([nH]c4ccccc34)[C@@](C(=O)OC)(c3cc4c(cc3OC)N(C=O)[C@H]3[C@@](O)(C(=O)OC)[C@H](OC(C)=O)[C@]5(CC)C=CCN6CC[C@]43[C@@H]65)C2)C1 [Vincristine sulfate]
CC50 at 19 h [2]: 40 nM
Selective Ratio (CC50/EC50) (CMV AD169IE2-YFP [3]): 3.4
activity at 5.6 µM (CMV AD169IE2-YFP [1]): 26.6 ± 0.53%

COc1cc2c(c(OC)c1OC)-c1ccc(OC)c(=O)cc1[C@@H](NC(C)=O)CC2 [Colchicine]
CC50 at 19 h [2]: > 5000 nM
US11 protein level in infected cells (CMV AD169): lower levels of US11
effect on infection when added after infection (CMV): reduced infection
activity at 5.6 µM (CMV AD169IE2-YFP [1]): 17.3 ± 0.34%

C[C@@H]1O[C@@H](O[C@H]2CC[C@]3(C=O)[C@H]4CC[C@]5(C)[C@@H](C6=CC(=O)OC6)CC[C@]5(O)[C@@H]4CC[C@]3(O)C2)[C@H](O)[C@H](O)[C@H]1O [Convallatoxin]
viability at 19 h, 10 nM [4]: ~80%
fluorescent expression relative to DMSO-treated cells (CMV AD169IE2-YFP [5]; 5nM, added at 0hpi, by 100hpi): approximately half
number of YFP+ cells compared to DMSO (CMV AD169IE2-YFP [5]; MRC5, MOI 0.5, 5, 10 or 50nM added simultaneously with virus (0hpi)): reduced the number of YFP+ cells in a dose-dependent manner
number of YFP+ cells (CMV AD169IE2-YFP [5]; MRC5, MOI 0.5, treatment of infected cells at 36hpi): significant decrease of YFP+ cells
CC50 at 19 h [2]: > 5000 nM
viability at 19 h, 5 µM [2]: 100%
US11 protein level in infected cells (CMV AD169): lower levels of US11
US11 expression (CMV AD169; convallatoxin 5-50nM (all concentrations)): blocked the expression of US11 at all concentrations
effect on cell viability (MRC5 cells [6]): no detectable effect
viability at 120 h, 0.01 µM [7]: 79%
viability at 120 h, 0.05 µM [7]: 61%
viability at 168 h, 0.01 µM [7]: 91%
viability at 168 h, 0.05 µM [7]: 82%
selectivity ratio (CMV AD169IE2-YFP [3]): > 454
EC50 (CMV TB40/EFLAG-YFP): 0.1 nM
activity at 5.6 µM (CMV AD169IE2-YFP [1]): 27.8 ± 0.87%
YFP fluorescence (% infection vs DMSO) (CMV AD169IE2-YFP [8]; followed 9 days, ganciclovir 12μM): significant decrease in fluorescence
decrease in virus titer compared to ganciclovir treatment (CMV AD169IE2-YFP [8]; plaque assay of supernatants): ~10 fold

Cc1c2oc3c(C)ccc(C(=O)N[C@@H]4C(=O)N[C@H](C(C)C)C(=O)N5CCC[C@H]5C(=O)N(C)CC(=O)N(C)[C@@H](C(C)C)C(=O)O[C@@H]4C)c3nc-2c(C(=O)N[C@@H]2C(=O)N[C@H](C(C)C)C(=O)N3CCC[C@H]3C(=O)N(C)CC(=O)N(C)[C@@H](C(C)C)C(=O)O[C@@H]2C)c(N)c1=O [Actinomycin D] (I: T[dV]P[Sar][NMeV] / II: T[dV]P[Sar][NMeV]; ester I:1-I:C, II:1-II:C; linker I:N-II:N via Actinocin(9to1))
activity at 5.6 µM (CMV AD169IE2-YFP [1]): 5.8 ± 0.11%

COc1ccc(C[C@H]2NC[C@H](O)[C@H]2OC(C)=O)cc1 [Anisomycin]
EC50 (CMV AD169IE2-YFP [3]; MOI 3, 1 h pretreatment, 0-5μM, 18 hpi): 170 nM

C[C@@H]1C[C@@H]([C@H](O)CC2CC(=O)NC(=O)C2)C(=O)[C@@H](C)C1 [Cycloheximide]
activity at 5.6 µM (CMV AD169IE2-YFP [1]): 11.2 ± 1.8%

COc1cc([C@@H]2c3cc4c(c(O)c3C[C@H]3COC(=O)[C@@H]32)OCO4)cc(OC)c1OC [β-peltatin]
activity at 5.6 µM (CMV AD169IE2-YFP [1]): 20.5 ± 0.41%

CO[C@H]1[C@H](O)[C@H](O[C@H]2CC[C@@]3(C=O)[C@H](CC[C@@H]4[C@@H]3CC[C@]3(C)[C@@H](C5=CC(=O)OC5)CC[C@]43O)C2)O[C@@H](C)[C@@H]1O [peruvoside]
reduction of YFP intensity (CMV AD169IE2-YFP [1]): ≤ 70%

COc1cc(C2c3cc4c(cc3C(O)C3COC(=O)C23)OCO4)cc(OC)c1O (stereo not drawn) [4′-demethyl-epipodophyllotoxin]
CC50 (MRC5 cells [9]): > 5000 nM
Selective Ratio (CC50/EC50) (CMV AD169IE2-YFP [3]): >1.5

CN(C)C(=S)SSC(=S)N(C)C [Thiram]
CC50 at 19 h ([2]; MRC5 cells): 2200 nM
Selective Ratio (CC50/EC50) (CMV AD169IE2-YFP [3]): <0.4
Selective Ratio (CC50/EC50) (CMV AD169IE2-YFP [3]; listed as thiram): < 30
activity at 5.6 µM (CMV AD169IE2-YFP [1]): 14 ± 0.29%

CC(=O)O[C@@H]1C[C@@]2(C)[C@H](c3ccoc3)C[C@H]3O[C@]32[C@]2(C)C(=O)C(O)=C3C(C)(C)C(=O)C=C[C@]3(C)[C@@H]12 [Anthothecol]
CC50 at 19 h [2]: 700 nM
Selective Ratio (CC50/EC50) (CMV AD169IE2-YFP [3]): 0.4
Selective Ratio (CC50/EC50) (CMV AD169IE2-YFP [3]; listed as anthothecol): < 30
activity at 5.6 µM (CMV AD169IE2-YFP [1]): 27.5 ± 0.55%

COc1ccc2c(c1OC)C(=O)O[C@@H]2[C@H]1c2c(cc3c(c2OC)OCO3)CCN1C [Noscapine]
activity at 5.6 µM (CMV AD169IE2-YFP [1]): 106%

From article PMC4324837 (Antiviral research, 2014)
